Assay results published in ChEMBL document CHEMBL1770122, “Synthesis, antibacterial and antimycobacterial activities of some new 4-aryl/heteroaryl-2,6-dimethyl-3,5-bis-N-(aryl)-carbamoyl-1,4-dihydropyridines” (2011).
≈ marks a conversion by molar mass, not a printed value. Calls of active or inactive are those of the source. No cut-off for these calls is given here.

Tests used:
Bacillus subtilis [1] = experiment: Antimicrobial activity against Bacillus subtilis NCIM 2063/ATCC 6633 at 12.5 ug/mL after 24 hrs by disc diffusion method; format: functional; conditions: for zone of inhibition at 12.5 µg/mL: NCIM 2063/ATCC 6633, 24 h, read-out: DIZ
Outline: (§1)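 NCIM cultures were used. Test solutions in DMSO, diluted from a 1 mg mL-1 stock to 12.5, 25 or 50 µg mL-1, were loaded onto sterile 5 mm filter-paper discs and dried. Nutrient agar was spread with 100 µL of 24 h bacterial suspension (10^8 cells mL-1). Incubation was 37 ± 1 °C for 24 h, and inhibition-zone diameter was read. DMSO served as control, with tetracyclin and streptomycin (50 µg mL-1) discs as standards. Triplicate, averaged.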

Bacillus subtilis [2] = experiment: Antimicrobial activity against Bacillus subtilis NCIM 2063/ATCC 6633 at 25 ug/mL after 24 hrs by disc diffusion method; format: functional; conditions: NCIM 2063/ATCC 6633, 24 h, read-out: DIZ; outline: as §1
Bacillus subtilis [3] = experiment: Antimicrobial activity against Bacillus subtilis NCIM 2063/ATCC 6633 at 50 ug/mL after 24 hrs by disc diffusion method; format: functional; conditions: NCIM 2063/ATCC 6633, 24 h, read-out: DIZ; outline: as §1
Bacillus subtilis [4] = experiment: Antimicrobial activity against Bacillus subtilis NCIM 2063/ATCC 6633 at 1000 ug/mL after 24 hrs by disc diffusion method; format: functional, organism-based
Staphylococcus aureus [5] = experiment: Antimicrobial activity against Staphylococcus aureus NCIM 2079/ATCC 6538P at 12.5 ug/mL after 24 hrs by disc diffusion method; format: functional; conditions: for zone of inhibition at 12.5 µg/mL: read-out: DIZ; outline: as §1
Staphylococcus aureus [6] = experiment: Antimicrobial activity against Staphylococcus aureus NCIM 2079/ATCC 6538P at 25 ug/mL after 24 hrs by disc diffusion method; format: functional; conditions: read-out: DIZ; outline: as §1
Staphylococcus aureus [7] = experiment: Antimicrobial activity against Staphylococcus aureus NCIM 2079/ATCC 6538P at 50 ug/mL after 24 hrs by disc diffusion method; format: functional; conditions: read-out: DIZ; outline: as §1
Staphylococcus aureus [8] = experiment: Antimicrobial activity against Staphylococcus aureus NCIM 2079/ATCC 6538P at 1000 ug/mL after 24 hrs by disc diffusion method; format: functional, organism-based
Staphylococcus aureus [9] = experiment: Antimicrobial activity against methicillin-resistant Staphylococcus aureus at 12.5 ug/mL after 24 hrs by disc diffusion method; format: functional, organism-based
Staphylococcus aureus [10] = experiment: Antimicrobial activity against methicillin-resistant Staphylococcus aureus at 25 ug/mL after 24 hrs by disc diffusion method; format: functional, organism-based
Staphylococcus aureus [11] = experiment: Antimicrobial activity against methicillin-resistant Staphylococcus aureus at 50 ug/mL after 24 hrs by disc diffusion method; format: functional, organism-based
Staphylococcus aureus [12] = experiment: Antimicrobial activity against methicillin-resistant Staphylococcus aureus at 1000 ug/mL after 24 hrs by disc diffusion method; format: functional; conditions: for zone of inhibition at 1000 µg/mL: read-out: DIZ
Outline: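 Disc diffusion on nutrient agar. Compound at 1 mg mL-1 (1000 µg mL-1) in DMSO was loaded onto 5 mm sterile filter-paper discs and dried. Plates were spread with 100 µL of a 24 h culture at 10^8 cells mL-1. Incubated at 37 ± 1 °C for 24 h; inhibition zone diameters recorded. DMSO control disc. Triplicate, averaged.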

Escherichia coli [13] = experiment: Antimicrobial activity against Escherichia coli NCIM 2068/ATCC 11105 at 12.5 ug/mL after 24 hrs by disc diffusion method; format: functional; conditions: NCIM 2068/ATCC 11105, 24 h, read-out: DIZ; outline: as §1
Escherichia coli [14] = experiment: Antimicrobial activity against Escherichia coli NCIM 2068/ATCC 11105 at 25 ug/mL after 24 hrs by disc diffusion method; format: functional; conditions: NCIM 2068/ATCC 11105, 24 h, read-out: DIZ; outline: as §1
Escherichia coli [15] = experiment: Antimicrobial activity against Escherichia coli NCIM 2068/ATCC 11105 at 50 ug/mL after 24 hrs by disc diffusion method; format: functional; conditions: NCIM 2068/ATCC 11105, 24 h, read-out: DIZ; outline: as §1
Escherichia coli [16] = experiment: Antimicrobial activity against Escherichia coli NCIM 2068/ATCC 11105 at 1000 ug/mL after 24 hrs by disc diffusion method; format: functional, organism-based
Proteus vulgaris [17] = experiment: Antimicrobial activity against Proteus vulgaris NCIM 2027/ATCC 13315 at 12.5 ug/mL after 24 hrs by disc diffusion method; format: functional; conditions: NCIM 2027/ATCC 13315, 24 h, read-out: DIZ; outline: as §1
Proteus vulgaris [18] = experiment: Antimicrobial activity against Proteus vulgaris NCIM 2027/ATCC 13315 at 25 ug/mL after 24 hrs by disc diffusion method; format: functional; conditions: NCIM 2027/ATCC 13315, 24 h, read-out: DIZ; outline: as §1
Proteus vulgaris [19] = experiment: Antimicrobial activity against Proteus vulgaris NCIM 2027/ATCC 13315 at 50 ug/mL after 24 hrs by disc diffusion method; format: functional; conditions: NCIM 2027/ATCC 13315, 24 h, read-out: DIZ; outline: as §1
Proteus vulgaris [20] = experiment: Antimicrobial activity against Proteus vulgaris NCIM 2027/ATCC 13315 at 1000 ug/mL after 24 hrs by disc diffusion method; format: functional, organism-based
[21] = test system: Mycobacterium tuberculosis; experiment: Antimycobacterial activity against multidrug-susceptible Mycobacterium tuberculosis H37Rv ATCC 27294 after 4 weeks; format: functional; conditions: H37Rv ATCC 27294, 672 h
Outline: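 Lowenstein-Jensen proportion method. Drug at 6.25, 12.5, 25, 50 and 100 µg mL-1 in LJ medium slants, set overnight. Inoculated with 4 mg mL-1 suspension by 3 mm loop, 37 °C, 4 weeks. MIC is the lowest concentration fully inhibiting growth, by CFU versus medium, inoculated and DMSO controls. Three independent determinations.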

| Compound | zone of inhibition at 12.5 µg/mL (Bacillus subtilis [1]) [mm] | zone of inhibition at 25 µg/mL (Bacillus subtilis [2]) [mm] | zone of inhibition at 50 µg/mL (Bacillus subtilis [3]) [mm] | diameter of the inhibition zone (DIZ) (Bacillus subtilis [4]) | zone of inhibition at 25 µg/mL (Staphylococcus aureus [6]) [mm] | zone of inhibition at 50 µg/mL (Staphylococcus aureus [7]) [mm] | diameter of the inhibition zone (DIZ) (Staphylococcus aureus [8]) | diameter of the inhibition zone (DIZ) (Staphylococcus aureus [9]) | diameter of the inhibition zone (DIZ) (Staphylococcus aureus [10]) | diameter of the inhibition zone (DIZ) (Staphylococcus aureus [11]) | zone of inhibition at 12.5 µg/mL (Escherichia coli [13]) [mm] | zone of inhibition at 25 µg/mL (Escherichia coli [14]) [mm] | zone of inhibition at 50 µg/mL (Escherichia coli [15]) [mm] | diameter of the inhibition zone (DIZ) (Escherichia coli [16]) | zone of inhibition at 12.5 µg/mL (Proteus vulgaris [17]) [mm] | zone of inhibition at 25 µg/mL (Proteus vulgaris [18]) [mm] | zone of inhibition at 50 µg/mL (Proteus vulgaris [19]) [mm] | diameter of the inhibition zone (DIZ) (Proteus vulgaris [20]) | MIC [21] [µg/mL] | zone of inhibition at 1000 µg/mL (Staphylococcus aureus [12]) [mm] | further results |
| --- | --- | --- | --- | --- | --- | --- | --- | --- | --- | --- | --- | --- | --- | --- | --- | --- | --- | --- | --- | --- | --- |
| CCc1ccc(C2C(C(=O)Nc3ccccc3)=C(C)NC(C)=C2C(=O)Nc2ccccc2)cc1 | 11 | 13 | 21 | inactive | 11 | 16 | inactive | inactive | inactive | inactive | 10 | 13 | 15 | inactive | 9 | 14 | 16 | inactive | > 25 |  | zone of inhibition at 12.5 µg/mL (Staphylococcus aureus [5]): 8 mm; diameter of the inhibition zone (DIZ) (Staphylococcus aureus [12]): inactive |
| NC(=O)c1cnccn1 [PYRAZINAMIDE] |  |  |  |  |  |  |  |  |  |  |  |  |  |  |  |  |  |  | 32 (≈ 260 µM) |  |  |
| CN[C@@H]1[C@H](O[C@H]2[C@H](O[C@H]3[C@H](O)[C@@H](O)[C@H](N=C(N)N)[C@@H](O)[C@@H]3N=C(N)N)O[C@@H](C)[C@]2(O)C=O)O[C@@H](CO)[C@H](O)[C@H]1O [STREPTOMYCIN] |  |  | 22 | inactive |  | 21 | inactive |  |  | inactive |  |  | 23 | inactive |  |  | 26 | inactive |  | 18 |  |
| CC1=C(C(=O)Nc2ccccc2C)C(c2ccccn2)C(C(=O)Nc2ccccc2C)=C(C)N1 |  | 8 | 10 | inactive | 12 | 15 | inactive | inactive | inactive | inactive | 14 | 17 | 19 | inactive | 10 | 12 | 16 | inactive | 25 (≈ 55.2 µM) | 8 | diameter of the inhibition zone (DIZ) (Bacillus subtilis [1]): inactive; diameter of the inhibition zone (DIZ) (Staphylococcus aureus [5]): inactive |
| CC1=C(C(=O)Nc2ccc(C)cc2)C(c2ccc[nH]2)C(C(=O)Nc2ccc(C)cc2)=C(C)N1 | 7 | 11 | 13 | inactive | 11 | 12 | inactive | inactive | inactive | inactive | 14 | 19 | 22 | inactive | 10 | 14 | 18 | inactive | 12.5 (≈ 28.4 µM) | 10 | zone of inhibition at 12.5 µg/mL (Staphylococcus aureus [5]): 9 mm |
| CN(C)[C@@H]1C(O)=C(C(N)=O)C(=O)[C@@]2(O)C(O)=C3C(=O)c4c(O)cccc4[C@@](C)(O)[C@H]3C[C@@H]12 [TETRACYCLINE] |  |  | 20 | inactive |  | 22 | inactive |  |  | inactive |  |  | 25 | inactive |  |  | 21 | inactive |  | 15 |  |
| CC1=C(C(=O)Nc2ccc(C)cc2)C(c2ccccn2)C(C(=O)Nc2ccc(C)cc2)=C(C)N1 | 9 | 10 | 12 | inactive | 10 | 12 | inactive | inactive | inactive | inactive | 8 | 10 | 14 | inactive | 9 | 12 | 16 | inactive | > 25 |  | zone of inhibition at 12.5 µg/mL (Staphylococcus aureus [5]): 8 mm; diameter of the inhibition zone (DIZ) (Staphylococcus aureus [12]): inactive |
| CC1=C(C(=O)Nc2ccccc2)C(c2ccco2)C(C(=O)Nc2ccccc2)=C(C)N1 | 10 | 14 | 16 | inactive | 12 | 14 | inactive | inactive | inactive | inactive | 12 | 15 | 18 | inactive | 8 | 13 | 17 | inactive | > 25 | 10 | zone of inhibition at 12.5 µg/mL (Staphylococcus aureus [5]): 8 mm |
